Laboratory results: ChEMBL document CHEMBL1150649, “Neoclerodane and labdane diterpenoids from Plectranthus ornatus” (2002)
Values after ≈ are worked out from the molar mass of the structure shown. Active and inactive are the calls of the source. No cut-off for these calls is given here.

Key:
[1] = tested on: Staphylococcus aureus; assay: Antimicrobial activities against Staphylococcus aureus ATCC 25923 by […]; type: functional, organism-based
[2] = tested on: Meyerozyma guilliermondii; assay: Antimicrobial activities against Candida guilliermondii by broth microdilution method; type: functional
How it was run: (§1)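 Test compounds were dissolved in DMSO and serially diluted in Mueller-Hinton broth over 250 to 3.9 µg/mL. Broth microdilution followed NCCLS guidelines. MIC was the lowest concentration showing no microbial growth compared with a compound-free control.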

[3] = tested on: Pichia kudriavzevii; assay: Antimicrobial activities against Candida krusei by broth microdilution method; type: functional; how it was run: as §1
[4] = tested on: Pseudomonas aeruginosa; assay: Antimicrobial activities against Pseudomonas aeruginosa ATCC 27853 by broth microdilution method; type: functional; how it was run: as §1
[5] = tested on: Escherichia coli; assay: Antimicrobial activities against Escherichia coli ATCC 25922 by broth microdilution method; type: functional; how it was run: as §1
[6] = tested on: Candida tropicalis; assay: Antimicrobial activities against Candida tropicalis by broth microdilution method; type: functional; how it was run: as §1
[7] = tested on: Candida albicans; assay: Antimicrobial activities against Candida albicans CIP 3153A by broth microdilution method; type: functional; how it was run: as §1
[8] = tested on: Nakaseomyces glabratus; assay: Antimicrobial activities against Candida glabrata by broth microdilution method; type: functional; how it was run: as §1
[9] = tested on: Staphylococcus aureus; assay: Antimicrobial activities against Staphylococcus aureus ATCC 25923 by broth microdilution method; type: functional; how it was run: as §1

| MIC [2] [µg/mL] | MIC [3] [µg/mL] | MIC [4] [µg/mL] | MIC [5] [µg/mL] | MIC [6] [µg/mL] | MIC [7] [µg/mL] | MIC [8] [µg/mL] | MIC [9] [µg/mL] | SMILES | Activity [1] |
| --- | --- | --- | --- | --- | --- | --- | --- | --- | --- |
|  |  |  |  |  |  |  |  | C=C[C@@]1(C)CC(=O)[C@@H]2[C@@]3(C)[C@@H](O)CCC(C)(C)[C@@H]3[C@H](OC(C)=O)C[C@@]2(C)O1 (relative stereo) | Active |
| 62.5 (≈ 149 µM) | 62.5 (≈ 149 µM) | ≥ 125 | ≥ 125 | 62.5 (≈ 149 µM) | 62.5 (≈ 149 µM) | 62.5 (≈ 149 µM) | ≥ 125 | C=C[C@@]1(C)CC(=O)[C@@H]2[C@@]3(C)[C@@H](OC(C)=O)CCC(C)(C)[C@@H]3[C@H](OC(C)=O)C[C@@]2(C)O1 (relative stereo) [PLECTRORNATIN C] |  |
| 62.5 (≈ 160 µM) | 62.5 (≈ 160 µM) | ≥ 125 | ≥ 125 | 62.5 (≈ 160 µM) | 62.5 (≈ 160 µM) | 62.5 (≈ 160 µM) | ≥ 125 | COC(=O)/C=C(\C)C[C@@H](OC(C)=O)[C@@]1(C)[C@H](C)CC[C@@]2(C)C(C)=CC(=O)C[C@H]12 [PLECTRORNATIN A] |  |
